KCNQ1 act: potentiators or activators of KCNQ1 channel, primary screen, cell-based, thallium flux, high-throughput; Potassium voltage-gated channel subfamily KQT member 1 (Homo sapiens), P51787; AID 2648, 2010; B-score at 10 µM; actives 0.35% (n = 310,000); CHO-K1 KCNQ1, thallium flux FluxOR fluorescence; stronger effect = higher value;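 active = fluorescence ratio B-score, a plate-corrected score, at least three library SD, with initial intensity B-score within 5 SD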
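assay system = KCNQ1-transfected CHO-K1 cells | medium = assay buffer with matched DMSO | probe or stimulus = depolarizing K+/Tl+ stimulus, K2SO4 and Tl2SO4 each 12.5 mM in 5x stock | dosing = single dose | incubation = dye 90 min, compound 20 min, room temperature | detection = kinetic FluxOR fluorescence, 10 s baseline plus 110 s post-stimulus | evaluation = ratio B score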
KCNK3 block: human KCNK3 channel inhibitors, primary screen, CHO cells, FluxOR thallium flux, B-score | FluxOR fluorescence; stronger effect = lower value | B-score at 10 µM | actives 0.84% (n = 340,000) | AID 602410, 2012;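 active = B-score under library mean minus 4 SD, starting fluorescence ratio at most library mean plus 5 SD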;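 note: more negative B-score means stronger inhibition of thallium flux through KCNK3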
KCNQ1 inh: inhibitors of human KCNQ1 channel, primary screen, cell-based, thallium flux, high-throughput | actives 1.3% (n = 310,000) | AID 2642, 2010 | CHO-K1 KCNQ1, FluxOR thallium flux fluorescence; stronger effect = higher value | B-score at 10 µM;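 active = compounds whose thallium flux B-score, printed positive for inhibition, exceeds three library SD while starting fluorescence stays within three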;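 note: channel opened by potassium depolarization with thallium stimulus after 20 min compound exposure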
Kir21 block: inhibitors of mouse Kir2.1 inward-rectifier potassium channel; Inward rectifier potassium channel 2 (Mus musculus), P35561; HEK293-Kir2.1, FluxOR thallium flux fluorescence; stronger effect = lower value; B-score at 10 µM; actives 0.85% (n = 310,000); AID 1672, 2009;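 active = fluorescence ratio B-score at or below minus 3 SD of library scores, with starting-brightness B-score within 2 SD, cut at about -4.2 in these data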;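 note: channel flux triggered by added potassium and thallium sulfate stimulus; B-score of peak minus minimum fluorescence over baseline after thallium stimulus; more negative B-score means stronger Kir2.1 block with less thallium influx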
KCNK9 inh: KCNK9 potassium channel inhibitors, primary screen, HEK293 cells, thallium flux; FluxOR thallium flux fluorescence; stronger effect = lower value; B-score at 10 µM; actives 1.2% (n = 310,000);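 active = ratio B-score over 3 SD below the library mean, with starting fluorescence within 5 SD of its mean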;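 note: negative B-score means less thallium flux so channel inhibition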
Target sequence (Q9NPC2 whole entry, looked up): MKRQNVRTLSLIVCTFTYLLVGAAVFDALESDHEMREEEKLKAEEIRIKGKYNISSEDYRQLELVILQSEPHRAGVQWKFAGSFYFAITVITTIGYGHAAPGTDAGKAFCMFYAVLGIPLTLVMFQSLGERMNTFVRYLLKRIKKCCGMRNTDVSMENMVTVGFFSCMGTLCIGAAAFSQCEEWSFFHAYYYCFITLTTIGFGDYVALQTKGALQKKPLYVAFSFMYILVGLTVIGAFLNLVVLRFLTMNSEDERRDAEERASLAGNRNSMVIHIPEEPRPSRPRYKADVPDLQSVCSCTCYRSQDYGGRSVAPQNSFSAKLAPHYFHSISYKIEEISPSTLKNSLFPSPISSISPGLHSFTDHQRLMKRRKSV
hERG rescue: hERG rescue from dofetilide block, primary screen, cell-based, CHO-hERG, FluxOR thallium flux, dofetilide IC70; activation (rescue from dofetilide block), less the hit threshold, % at 10 µM; dofetilide IC70 present; Voltage-gated inwardly rectifying potassium channel KCNH2 (Homo sapiens), Q12809; actives 0.51% (n = 310,000);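 active = activation above the mean of controls blocked by dofetilide plus 5 SD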;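 note: thallium influx through hERG after potassium depolarization seen as dye fluorescence rise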
Numbers without * were called inactive; i = inactive; . = no result shown. In the library only some 3.8% were active in any assay of this set; here they are far more common.

SMILES	KCNQ1 act	KCNK3 block	KCNQ1 inh	Kir21 block	KCNK9 inh	hERG rescue
COc1ccccc1N=Nc1nc(-c2ccccc2)c(-c2ccccc2)[nH]1	i	i	i	-0.12	i	-27.7
Cc1ccccc1COC(=O)CN1C(=O)NC2(CCCC2)C1=O	i	i	i	-1.28	i	-13.5
Cc1c(OCC(=O)NC2CC(C)(C)NC(C)(C)C2)ccc2c3c(c(=O)oc12)CCC3	i	i	i	-4.61*	i	-8.0
COc1cccc(-c2nc(N3CCCCC3C)c3ccccc3n2)c1O (stereo unspecified)	i	i	8*	-0.09	i	-9.9
O=C(c1ccc(OC2CCN(Cc3ccc(F)cc3)CC2)cc1)N1CCCC1	i	i	i	-4.21*	i	-5.4
CC(=O)NC12CC3CC(C1)CC(C(=O)NCc1ccc(C)cc1)(C3)C2	i	i	i	0	i	-7.2
CC(C)c1cccc(C(C)C)c1OCCCCCN1CCOCC1	i	i	i	-5.11*	i	-5.6
O=C(Cn1ncc2c(=O)oc3ccccc3c21)N1CCN(c2ccccn2)CC1	i	i	i	0.85	i	-2.5
c1ccc(Nc2ccccn2)nc1	i	i	i	0.37	i	-4.6
CCN1CCN(C(=O)c2c(-c3c(Cl)cccc3Cl)noc2C)CC1	i	i	i	-0.99	i	-20.0
COc1ccc(CNC(=O)c2csc(Cc3ccc(Cl)cc3)n2)cc1	i	i	i	-9.03*	i	-8.1
CC(C)(C)Cc1nc2ccccc2n1CCc1ccccc1	i	i	i	-6.06*	i	-9.0
C=CCOc1ccc(C2OC34CCCCC3C(C#N)(C#N)C2(C#N)C(=N)O4)cc1 (stereo unspecified)	i	i	i	0.05	i	5.6*
Cc1ccc(C(=O)NCCN2C3=NC[C@H](Cc4ccc(O)cc4)N3C[C@H]2Cc2ccc(O)cc2)cc1Br	i	i	i	2.2	i	-13.9
CCOC(=O)c1ccc(N=c2ssnc2Cl)cc1	i	i	i	0.1	i	-10.2
O=C(Cc1ccccc1)Nc1ccccc1N1CCN(c2ccccc2)CC1	i	-8.74*	i	-0.12	i	-9.6
Oc1ccc2ccccc2c1/C=N/Nc1ccccc1	i	i	i	1.24	i	-4.7
COc1ccc(CC(=O)Nc2ccccc2N2CCCCC2)cc1OC	i	i	i	-6.19*	i	-12.6
COc1ccc(C(=O)OCC(=O)NC(Cc2ccccc2)C(C)=O)cc1S(=O)(=O)N1CCCC1 (stereo unspecified)	.	i	.	.	.	.
CC1=NNC(=O)C1CCC(=O)N/N=C/c1ccco1 (stereo unspecified)	i	i	i	0	i	-7.2
COCCN(CCOC)Cc1c(O)ccc2c3c(c(=O)oc12)CCC3	i	i	i	-1.12	-7.11*	-7.2
Cc1cc(C)n(CCC(=O)N/N=C/c2ccc(Br)c([N+](=O)[O-])c2)n1	i	i	6*	-0.02	i	-17.5
CCN(C(=O)c1ccco1)c1nc(CC(=O)Nc2ccc(Cl)cc2)cs1	i	i	i	2.14	i	-0.1
Cc1nc2nc(SCC(=O)O)nn2c(C)c1Cc1ccccc1Cl	i	i	i	0.67	i	-4.1
CCOC(=O)c1c(C)[nH]c(C)c1C(=O)CSc1nc2ccccc2n1CCC#N	i	i	i	-0.39	i	-10.8
CCCCNC(=O)C(=O)N/N=C/c1ccc(OCc2ccccc2)cc1	i	i	i	-0.01	i	0.4
CCN(C(=O)CSc1nc2ccccc2c(=O)n1-c1ccccc1F)C1CCS(=O)(=O)C1 (stereo unspecified)	.	-10.5*	.	.	.	.

Bioassay records as filed in PubChem BioAssay.
